Reference: ChEMBL document CHEMBL1121406, “Synthesis, in vitro opiate activity, and intramolecular tyrosine--tryptophan distances of [4-tryptophan]enkephalin analogues. A reassessment of conformational models of enkephalin in solution” (1980)
Peptide text beside a SMILES is read from it.

Organism: Cavia porcellus
Assay: Relative narcotic agonistic activity was performed by inhibition of electrically evoked contractions compared with [Met5]-enkephalin (100%) in guinea pig ileum
Format: functional
Set-up: scale not given: the % may be the effect or the level left
Method in brief: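 Isolated guinea pig ileum; inhibition of electrically evoked contractions as agonist read-out. Single pulses of 4-ms duration at 3 to 6 V; isometric contractions recorded. Potency expressed relative to [Met5]enkephalin taken as 100%.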

SMILES	Activity [%]
CC(C)C[C@@H](C(=O)O)N(C)C(=O)[C@H](Cc1c[nH]c2ccccc12)NC(=O)CNC(=O)CNC(=O)[C@@H](N)Cc1ccc(O)cc1	4
CSCC[C@H](NC(=O)[C@H](Cc1ccccc1)NC(=O)CNC(=O)CNC(=O)[C@@H](N)Cc1ccc(O)cc1)C(=O)O	100
N[C@@H](Cc1ccc(O)cc1)C(=O)NCC(=O)NCC(=O)N[C@@H](Cc1ccccc1)C(=O)N1CCC[C@H]1C(=O)O	1
COc1ccc(C[C@H](N)C(=O)NCC(=O)NCC(=O)N[C@@H](Cc2c[nH]c3ccccc23)C(=O)N[C@@H](CCSC)C(=O)O)cc1	0.5
CC(C)C[C@@H](C(=O)O)N(C)C(=O)[C@H](Cc1ccccc1)NC(=O)CNC(=O)CNC(=O)[C@@H](N)Cc1ccc(O)cc1	70
CC(C)C[C@H](NC(=O)[C@H](Cc1c[nH]c2ccccc12)NC(=O)CNC(=O)CNC(=O)[C@@H](N)Cc1ccc(O)cc1)C(=O)O	10
CSCC[C@H](NC(=O)[C@H](Cc1c[nH]c2ccccc12)NC(=O)CNC(=O)CNC(=O)[C@@H](N)Cc1ccc(O)cc1)C(=O)O (H-YGGWM-OH)	27
CSCC[C@H](NC(=O)[C@H](Cc1c[nH]c2ccccc12)N(C)C(=O)CNC(=O)CNC(=O)[C@@H](N)Cc1ccc(O)cc1)C(=O)O	39
COc1ccc(C[C@H](N)C(=O)NCC(=O)NCC(=O)N[C@@H](Cc2ccccc2)C(=O)N[C@@H](CCSC)C(=O)O)cc1	2
CC(C)C[C@H](NC(=O)[C@H](Cc1ccccc1)NC(=O)CNC(=O)CNC(=O)[C@@H](N)Cc1ccc(O)cc1)C(=O)O [ENKEPHALIN]	24
N[C@@H](Cc1ccc(O)cc1)C(=O)NCC(=O)NCC(=O)N[C@@H](Cc1c[nH]c2ccccc12)C(=O)N1CCC[C@H]1C(=O)O	1
